Source: ChEMBL document CHEMBL5620402, “Development of submicromolar 17β-HSD10 inhibitors and their in vitro and in vivo evaluation” (Eur J Med Chem, 2023)

Key:
[1] = PBS buffer - Octanol distribution coefficient, logD of the compound at pH 7.4 by UHPLC-DAD-MS analysis; type: physicochemical
How it was run: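 Compound (0.25 mg) was put into 500 μL of a 1:1 water–octanol (logP) or PBS pH 7.4–octanol (logD) mixture. Samples were shaken 30 min and centrifuged 10 min at 10,000 rcf. Each phase was quantified by UHPLC-DAD-MS against calibration lines.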

[2] = Dissociation constant, pKa of compound using buffers of given pH (range from 3.0 to 11.5) by UV-VIS spectrophotometry; type: physicochemical
How it was run: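 Compound (10 μL of 1 mg/mL) was put into 490 μL of buffers spanning pH 3.0–11.5 in 0.5-unit steps. UV spectra were scanned at 200–400 nm and 20 °C. pKa was fitted from the sigmoidal absorbance of the dissociated form versus pH.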

[3] = biological target: T1, 3-hydroxyacyl-CoA dehydrogenase type-2 (Homo sapiens) (UniProt Q99714); assay: Inhibition of recombinant 17beta-HSD10 (unknown origin) expressed in Escherichia coli BL21 (DE3) assessed as residual activity at 1 uM using acetoacetyl-CoA as substrate by SAAC method relative to control
T1 sequence (whole entry): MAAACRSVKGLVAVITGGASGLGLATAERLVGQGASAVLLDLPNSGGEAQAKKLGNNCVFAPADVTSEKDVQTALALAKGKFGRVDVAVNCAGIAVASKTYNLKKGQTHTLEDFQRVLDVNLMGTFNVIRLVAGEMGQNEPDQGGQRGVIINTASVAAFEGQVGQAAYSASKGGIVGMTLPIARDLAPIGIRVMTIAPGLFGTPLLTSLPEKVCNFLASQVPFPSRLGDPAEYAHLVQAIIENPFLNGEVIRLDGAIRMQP
How it was run: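 Recombinant 17β-HSD10 from E. coli BL21(DE3), 0.15 μg, was mixed with 320 μmol/L NADH in Tris-HCl pH 7.4 assay buffer. It was preincubated 5 min at 37 °C with 1 or 10 μM inhibitor or vehicle, then 320 μmol/L acetoacetyl-CoA was added. A340 was followed for 5 min. Residual activity is % of control, triplicate mean ± SD, with t-test versus control.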

[4] = biological target: T2, Citrate synthase, mitochondrial (Sus scrofa) (UniProt P00889); assay: Inhibition of pig brain mitochondrial citrate synthase assessed as activity at 50 uM by DTNB method (reference value: 100 + /- 5.5%); design: scale not given: the % may be the effect or the level left; conditions: Mitochondria
T2 sequence (whole entry): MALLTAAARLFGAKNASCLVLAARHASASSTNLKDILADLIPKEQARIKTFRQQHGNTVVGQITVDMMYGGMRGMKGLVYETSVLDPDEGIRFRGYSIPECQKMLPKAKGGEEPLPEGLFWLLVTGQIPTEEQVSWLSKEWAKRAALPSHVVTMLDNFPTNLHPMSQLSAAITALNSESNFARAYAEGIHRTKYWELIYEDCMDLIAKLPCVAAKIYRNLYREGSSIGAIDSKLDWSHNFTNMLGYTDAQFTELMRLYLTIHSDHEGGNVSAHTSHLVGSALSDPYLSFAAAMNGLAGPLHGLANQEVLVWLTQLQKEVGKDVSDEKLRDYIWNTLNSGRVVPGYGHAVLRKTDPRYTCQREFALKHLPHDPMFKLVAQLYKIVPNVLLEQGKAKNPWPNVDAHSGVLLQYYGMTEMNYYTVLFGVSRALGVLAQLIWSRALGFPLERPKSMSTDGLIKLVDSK

Sus scrofa [5] = species on record: Sus scrofa; assay: Inhibition of pig brain mitochondrial Complex I assessed as rotenone-sensitive rate of the NADH oxidation by measuring activity by spectrophotometric ally method (reference value: 100 + /- 3.3%); design: scale not given: the % may be the effect or the level left; conditions: Mitochondria
How it was run: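 Sonicated pig brain mitochondria (1 mg/mL protein) were held in 25 mM KH2PO4, 5 mM MgCl2 pH 7.2 with 2 mM KCN. They were incubated with 50 μM drug for 30 min at 30 °C. The reaction was started with coenzyme Q10 and NADH (100 μM each), and A340 was read for 5 min. The rotenone (10 μM)-insensitive background was subtracted. At least three measurements.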

Sus scrofa [6] = species on record: Sus scrofa; assay: Inhibition of pig brain mitochondrial Complex II and III assessed as antimycin A-sensitive rate of cytochrome c reduction upon addition of succinate by measuring activity by spectrophotometric ally method (reference value: 100 + /- 5.6%); design: scale not given: the % may be the effect or the level left; conditions: Mitochondria
[7] = biological target: T3, Amine oxidase [flavin-containing] B (Sus scrofa, UniProt Q6PLK3); assay: Inhibition of pig brain mitochondrial MAO-B using [14C]PEA as substrate incubated for 60 mins by liquid scintillation counting analysis; type: mitochondria, Mitochondria
T3 sequence (Q6PLK3 whole entry): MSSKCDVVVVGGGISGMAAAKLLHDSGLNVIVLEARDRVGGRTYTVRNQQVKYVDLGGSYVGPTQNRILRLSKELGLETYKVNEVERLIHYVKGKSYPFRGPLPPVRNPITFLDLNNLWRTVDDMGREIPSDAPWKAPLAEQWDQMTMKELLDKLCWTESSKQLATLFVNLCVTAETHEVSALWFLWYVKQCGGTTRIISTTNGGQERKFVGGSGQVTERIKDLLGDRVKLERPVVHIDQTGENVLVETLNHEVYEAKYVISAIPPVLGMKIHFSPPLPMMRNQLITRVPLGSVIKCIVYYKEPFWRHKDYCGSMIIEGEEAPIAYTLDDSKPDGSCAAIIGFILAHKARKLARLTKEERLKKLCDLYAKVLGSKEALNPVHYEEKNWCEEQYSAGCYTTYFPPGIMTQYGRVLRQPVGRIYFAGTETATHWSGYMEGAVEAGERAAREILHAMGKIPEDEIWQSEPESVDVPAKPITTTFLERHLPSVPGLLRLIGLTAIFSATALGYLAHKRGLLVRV
How it was run: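 Pig brain mitochondria were preincubated with drug at 5–7 concentrations (1–1000 μM) for 60 min at 37 °C. Radiolabelled substrate was then added: [3H]5-HT for MAO-A (20 min) or [14C]PEA for MAO-B (1 min). The aldehyde product was counted by liquid scintillation. IC50 came from four-parameter logistic fits; mean ± SE of ≥2 runs.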

[8] = Inhibition of complex I linked mitochondrial respiration in isolated pig brain mitochondria by O2k respirometry; design: species or system Sus scrofa
How it was run: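 Respirometry (Oxygraph-2k) of purified pig brain cortex mitochondria in state 3. Substrates were malate + pyruvate + ADP (Complex I) or ADP + rotenone + succinate (Complex II). One chamber was titrated with compound (10–20 concentrations, final 1.25–500 μM) and the other with DMSO; rates were expressed relative to DMSO. IC50 came from four-parameter logistic fits.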

HEK293 [9] = assay: Cytotoxicity against human HEK293 cells assessed as change in ATP level at 1 uM measured after 48 hrs by CellTiter-Glo assay; type: toxicity, cell-based; conditions: hek293, 48 h
How it was run: (§1)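 HEK293 or SH-SY5Y cells in DMEM with 10% FBS, 2 mM glutamine and NEAA were seeded at 7,500 cells per well and grown 24 h. They were then exposed to 1 or 10 μM compound (final 1% DMSO) for 48 h. ATP was read by CellTiter-Glo luminescence after CellTox Green, normalised to 1% DMSO and 100 μM valinomycin controls. At least two experiments in tetraplicate.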

HEK293 [10] = assay: Cytotoxicity against human HEK293 cells assessed as change in ATP level at 10 uM measured after 48 hrs by CellTiter-Glo assay; type: toxicity, cell-based; conditions: hek293, 48 h; how it was run: as §1

logD [1] | pKa [2] | Activity [3] [%] | Activity [4] [%] | Activity (Sus scrofa [6]) [%] | IC50 ([7]; read-out: IC50) [µM] | IC50 [7] | SMILES | Activity (Sus scrofa [5]) [%] | IC50 [8] [µM] | Activity (HEK293 [9]) | Activity (HEK293 [10])
3.35 | 9.83 | 49.5 | 99.9 | 97.4 | 120 |  | CC(=O)Nc1ccc2nc(NC(=O)Nc3ccc(O)c(Cl)c3)sc2c1 | 24.3 | 36.4 | Non-Toxic | Non-Toxic
0.75 | 9.75 | 50 | 100 |  | 81 |  | O=C(Nc1ccc(O)c(Cl)c1)Nc1nc2ccc(C(=O)O)cc2s1 | 87.7 | 93 | Non-Toxic | Non-Toxic
3.34 | 9.35 | 50 | 94.4 | 99.7 | 84 |  | NC(=O)c1ccc2nc(NC(=O)Nc3ccc(O)c(Cl)c3)sc2c1 | 25.2 | 88 | Non-Toxic | Non-Toxic
5.06 | 11.2 | 39.8 | 92.7 | 52.2 |  | Not Active | COc1ccc2nc(NC(=O)Nc3ccc(O)c(C(F)(F)F)c3)sc2c1 | 5.3 | 28 | Non-Toxic | Non-Toxic
